From PubChem BioAssay
Compounds with a hit are over-represented: about 3.3% of the library has one in this group of screens.
PMI activator: phosphomannose isomerase (human) activation; P34949; activation factor at 20 µM; purified human PMI, coupled resazurin fluorescence, 20 min; stronger effect = higher value; 1 = vehicle control, 0 substrate-free wells; hit rate 0.005% among 190,000;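 active = activation factor of 2 or more at 20 µM, relative to plate controls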
Target sequence (P34949 whole entry, looked up): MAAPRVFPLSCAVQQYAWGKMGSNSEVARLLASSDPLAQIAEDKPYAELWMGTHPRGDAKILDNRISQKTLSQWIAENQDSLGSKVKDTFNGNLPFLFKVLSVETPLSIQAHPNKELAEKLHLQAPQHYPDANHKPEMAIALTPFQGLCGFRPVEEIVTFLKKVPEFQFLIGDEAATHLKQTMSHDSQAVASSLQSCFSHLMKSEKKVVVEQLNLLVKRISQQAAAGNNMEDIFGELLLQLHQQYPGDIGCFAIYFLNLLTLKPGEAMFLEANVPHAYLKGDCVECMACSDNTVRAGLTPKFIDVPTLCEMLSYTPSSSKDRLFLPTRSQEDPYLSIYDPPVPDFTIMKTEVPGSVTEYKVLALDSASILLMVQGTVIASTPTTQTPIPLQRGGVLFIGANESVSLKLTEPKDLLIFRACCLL
ABCB1 inh: inhibitors of human ABCB1 transporter, ABCG2 counter-screen. P08183. CCRF-Adr cells, JC-1 efflux, flow cytometry. inhibition, % at 6.6 µM. hit rate 0.067% among 190,000; in the data active = inhibition above about 40%;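 also: 0% = vehicle and 100% = reference inhibitor; higher value means more JC-1 retained so stronger ABCB1 efflux block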
PMI act satM6P: activators of human phosphomannose isomerase at near-saturating mannose 6-phosphate. P34949. coupled PMI enzyme assay, resazurin fluorescence, 20 min; stronger effect = higher value; 1 = untreated enzyme, 0 = substrate-free blank. activation factor at 20 µM. hit rate 0.34% among 190,000. AID 1216;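 active = activation factor of 2 or more at 20 µM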
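Material: human phosphomannose isomerase with PGI, G6PDH, diaphorase coupling enzymes. Quantity: 15 ng/mL PMI. Medium: HEPES pH 7.4 buffer with MgCl2 and Tween-20. Reagent: Near-saturating mannose-6-phosphate, 1.0 mM. Compound: 20 µM single dose. Times: enzyme reaction with compound 20 min at room temperature. Detection: resorufin fluorescence at Ex 544/Em 590 nm.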
ROMK mod: modulates human ROMK potassium channel activity; AID 1918; hit rate 2% among 130,000; P48048; Tet-inducible ROMK, thallium flux fluorescence; actives lie on both sides; B-score at 10 µM;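 active = signal ratio slope over the read window, or its plate-corrected B-score, at least 3 SD from the plate mean, either direction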;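 also: B-score of the F/F0 ratio slope over 7 to 12 s after thallium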
ABCG2 block: human ABCG2 inhibition, ABCB1 as counter-screen; hit rate 0.1% among 190,000; AID 1325; Q9UNQ0; inhibition, % at 6.6 µM; IgMXP3 cells, JC-1 efflux, flow cytometry;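 active = inhibition above 80%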;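 also: 0% = DMSO and 100% = nicardipine control wells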
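Test system: ABCG2 IgMXP3 and barcoded ABCB1 CCRF-Adr cell mix; Schedule: cells with compound and JC-1, 10 min at 25 °C, rotating, no wash; Technique: flow cytometry of retained JC-1 fluorescence; Measure: % inhibition of efflux relative to nicardipine and DMSO; Controls: nicardipine high and DMSO low controls.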
KCC2 mod: modulates chloride dependent transport by human KCC2; KCC2 cells, thallium flux FluoZin-2 fluorescence; AID 1456; hit rate 2.2% among 190,000; B-score of Tl+ flux slope (higher = more flux/activation; lower = inhibition) at 10 µM; Q9H2X9;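 active = thallium flux slope and its plate-corrected score both differing from the plate sample mean at a set confidence after two filtering rounds, in either direction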;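 also: slope of fluorescence scaled to starting intensity during 10 to 20 s after thallium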
The depositor's hits bear a star; i = inactive; nt = not tested or not shown.

SMILES | PMI activator | ABCB1 inh | PMI act satM6P | ROMK mod | ABCG2 block | KCC2 mod
Cc1ccccc1-n1c(C)nnc1SCC(=O)N1CC(=O)Nc2ccccc21 | 1 | 0 | 1 | -0.34 | 2 | 1.8
COc1cc(NC(=O)C(=O)NNC(=O)C2CCCCC2)c(OC)cc1Cl | 0.9 | 1 | 0.9 | 0.94 | 15 | 51*
COc1cc(/C=C2\S/C(=N/S(=O)(=O)c3ccc(C)cc3)NC2=O)c([N+](=O)[O-])cc1OC | 0.8 | 0 | 0.6 | -0.71 | -2 | -6.5*
COc1ccc(-c2csc(NC(=O)CN3C(=O)CCC3=O)n2)cc1 | 0.6 | 0 | 1.1 | -0.73 | 1 | 0.046
CCCCN1CN(S(=O)(=O)c2cccs2)c2nc3ccccc3nc21 | 1.6 | 1 | 2.2* | nt | 2 | 0.92
Cc1cc(C)n(-c2ccc(C(=O)Nc3cc(S(=O)(=O)N(C)C)ccc3Cl)cc2)n1 | 1.1 | 0 | 1.2 | nt | 0 | 1.8
CCCCn1c(NC(=S)Nc2ccccc2)nc2ccccc21 | 0.8 | -1 | 0.9 | 0.32 | -5 | 47*
C#CCNc1cc(-c2ccccc2)nc2ncnn12 | 1 | 0 | 1.1 | 0.11 | 1 | -0.18
C=CCn1c(SCC(=O)OC)nc2sc3c(c2c1=O)CCN(C)C3 | 0.9 | 0 | 0.9 | 0.42 | 4 | 0.29
N#Cc1c(-c2cccs2)nc(SCc2ccc(Cl)cc2)[nH]c1=O | 0.7 | 0 | 0.8 | 3.6* | -3 | -3.5*
O=C(Nc1nnc(-c2ccccc2Cl)o1)c1ccc(S(=O)(=O)N2CCCCCC2)cc1 | 1.2 | -1 | 1.1 | nt | -1 | 8.5*
CCCN1C(=O)/C(=C/c2c(NCCCOCC)nc3c(C)cccn3c2=O)SC1=S | 1 | 68* | 0.8 | -2 | 63 | nt
Cc1nc(Nc2ccc(C(=O)O)cc2)sc1-c1ccccc1 | 1 | 0 | 1 | 3.7* | 21 | -0.4
CC(N1CCOC1=O)S(=O)(=O)c1ccccc1 (centres undefined) | 1.6 | 0 | 2* | -0.21 | 1 | 1.1
Cc1ccc(OCCOCCn2cnc3ccccc3c2=O)c([N+](=O)[O-])c1 | 1 | 1 | 0.5 | 1.7 | 6 | 0.11
O=C(Nc1cccc([N+](=O)[O-])c1)Nc1cccs1 | 1 | -1 | 1 | -0.98 | 15 | -1.4
Cc1ccc2oc(=O)c3cc(C(=O)N4CCN(C(=O)c5ccco5)CC4)sc3c2c1 | 1 | 1 | 1 | nt | -1 | -2.5*
CCc1ccc(-c2nc(CN3CCC(C(=O)N4CCN(c5ccccc5)CC4)CC3)c(C)o2)cc1 | 0.9 | 3 | 0.9 | nt | 1 | 2*
CCCOc1ccc(C(=O)NNC(=S)NC(=O)CC)cc1 | 1.1 | 0 | 1.1 | 0.85 | 5 | 6.9*
Cc1cccc(CN2CCN(Cc3cccc(-n4cccn4)c3)CC2CCO)n1 (centres undefined) | 1 | 2 | 0.9 | 0.011 | 2 | -0.023
CC(/C=C/C=C/c1ccccc1)=N\NC(=O)c1cccnc1 | 1.6 | 0 | 2.1* | nt | 2 | -1.1
CCCC1Nc2ccc(C(=O)O)cc2C2C=CCC12 (centres undefined) | 1.6 | -1 | 2* | -0.56 | -3 | -0.037
FC(F)(F)c1cccc(N2CCN(CC3CC=CCC3)CC2)c1 (centres undefined) | 1.1 | 0 | 1 | 0.43 | 1 | -0.34
CC(C)c1ccc(OCC(O)CN2CCN(c3ccccc3)CC2)cc1 (centres undefined) | 0.9 | 1 | 1 | -2.8* | 2 | 0.26
O=C(NC(=S)Nc1ccccc1N1CCCC1)c1ccccc1[N+](=O)[O-] | 0.8 | 1 | 1 | nt | 58 | 16*
SMILES | PMI activator | ABCB1 inh | PMI act satM6P | ROMK mod | ABCG2 block | KCC2 mod
Oc1c(Cl)cc(Cl)cc1C1=NNC(c2ccc(Cl)cc2)C1 (centres undefined) | 1.8 | 0 | 2.6* | 0.086 | 1 | 1
COC(=O)[C@@H]1CCCN1C(=O)CCc1nnc(CCC2CCCCC2)o1 | 0.9 | 2 | 1 | -0.0029 | 5 | -2.4
Cc1ccc(Cl)cc1N1CCN(C(=O)CN2C(=O)c3cccc4cccc2c34)CC1 | 0.9 | 1 | 0.9 | -2.8* | 2 | -0.43
CCN1C(=O)[C@H]2[C@H]3[C@H](O)[C@H](O)C/C(=N\OC[C@@H](C)[C@H](OCc4ccccc4)C(C)C)[C@@H]3CC[C@H]2C1=O | 1 | 2 | 0.8 | -1.4 | 11 | -0.076
COC(=O)C1=NN(C(=O)c2ccc(Cl)cc2)C(O)(c2ccccc2)C1 (centres undefined) | 1.2 | 0 | 1 | nt | 0 | 17*
Cc1ccc(-c2nnc(CCC(=O)NCC3C4CC5CC(C4)CC3C5)o2)s1 (centres undefined) | 0.9 | 3 | 1 | -0.93 | 10 | i
O=C(NC1CCN(C(=S)NCCc2ccccc2)CC1)C1CCCCC1 | 1.1 | 0 | 1.1 | -2.1 | 2 | 0.014
O=C(NCc1cccnc1)C1c2ccccc2C(=O)N1C1CCCCCCC1 (centres undefined) | 1 | -2 | 1 | 0.19 | -1 | nt
OCCN1CCN(CC(O)COc2ccc(C34CC5CC(CC(C5)C3)C4)cc2)CC1 (centres undefined) | 1.1 | 1 | 1.1 | -0.97 | 4 | 1.6
Cn1cccc1/C=N/n1c(-c2ccc(C(C)(C)C)cc2)n[nH]c1=S | 0.9 | 0 | 0.9 | nt | -1 | 13*
O=C(NCc1ccco1)C(c1cccs1)N(C(=O)C1COc2ccccc2O1)c1cccc(O)c1 (centres undefined) | 0.9 | 0 | 0.9 | -7.2* | 2 | -1.3
CCN(c1ccccc1)S(=O)(=O)c1ccc(NC(=S)NC(=O)c2ccc(Br)o2)cc1 | 1 | 0 | 1 | nt | 0 | 20*
COc1cccc(C2CC(c3ccccc3)=NN2S(=O)(=O)c2ccc(C)cc2)c1OC (centres undefined) | 1.1 | 0 | 1 | -8.1* | 0 | 0.31
Cn1c(-c2ccc(C(C)(C)C)cc2)n[nH]c1=S | 0.7 | 0 | 0.8 | nt | 0 | 3.9*
N=c1n(CCN2CCCC2)c2ccccc2n1CC(O)c1ccc(Cl)c(Cl)c1 (centres undefined) | 1 | 0 | 1 | -3.4 | 0 | -0.032
CCc1ccccc1N/N=C(/C)c1c(O)cc(C)oc1=O | 1.7 | 0 | 2.7* | 0.16 | 0 | -1.1
O=C(O)CCC(=O)N1CCN(c2ncccc2C(F)(F)F)CC1 | nt | nt | nt | nt | nt | 0.19
O=C(C1=C[C@@H](c2coc3ccccc3c2=O)C[C@@H](OCc2ccc(CO)cc2)O1)N1CCN(Cc2ccccc2)CC1 | 0.9 | 2 | 0.9 | nt | 11 | -3.3*
CNC(=S)/N=C/NOCc1ccc(Cl)cc1Cl | 1 | 1 | 1 | -1.2 | 5 | 0.075
Fc1cccc(Nc2nc(Cl)nc(Cl)n2)c1 | 1.8 | 0 | 2.2* | 0.24 | -1 | 0.053
Cc1ccc(NS(=O)(=O)c2cc(OCC(N)=O)c(C)cc2Cl)cc1C | 1.1 | 0 | 1.1 | -3.1* | 1 | -0.26
O=C1c2ccccc2C(=O)N1CCCCN1CCN(CCCCN2C(=O)c3ccccc3C2=O)CC1 | nt | nt | nt | nt | nt | 1.9
Cn1c(=O)c2cc(S(=O)(=O)NCCC(=O)N3CC=C(c4ccccc4)CC3)ccc2n(C)c1=O | 0.9 | 1 | 0.8 | nt | 4 | -0.4
Cc1ccc(NC(=O)CSCc2ccc(F)cc2)cc1 | 1 | 0 | 1 | 1.2 | 2 | -0.76
